One may read the pIC50 as the negative decadic logarithm of the IC50, by convention in mol/L.

In one assay the test system is HT-29. The experiment in a line: Cytotoxicity against human HT-29 cells after 72 hrs by MTT assay. It is filed as functional, cell-based. To be noted: HT-29, 72 h. The essentials:
(§1)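 Cells grown in MEM with 10% FBS; about 4×10^3 cells per well, preincubated 24 h at 37 °C in 5% CO₂, then exposed to compounds for 72 h. MTT at a […] added for 4 h at 37 °C. Formazan dissolved in DMSO; absorbance read at 492 nm against 630 nm reference. Three runs per line; IC50 reported as mean ± SD.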
For orientation: Formazan colour is commonly taken as a measure of viable cells.

In another assay the test system is NCI-H460. The experiment in a line: Cytotoxicity against human NCI-H460 cells after 72 hrs by MTT assay. To be noted: NCI-H460, 72 h. The assay is classed as functional, cell-based. An outline of the steps: as §1
For another assay, the system named is A549. The experiment in a line: Cytotoxicity against human A549 cells after 72 hrs by MTT assay. It is filed as functional, cell-based. Particulars: A549, 72 h. The essentials: as §1
The subject of another assay is MKN-45. The experiment in a line: Cytotoxicity against human MKN45 cells after 72 hrs by MTT assay. Particulars: MKN-45, 72 h. The assay is classed as functional, cell-based. The essentials:
as §1

In the next assay the test system is SMMC-7721. As to the kind of experiment: Cytotoxicity against human SMMC7721 cells after 72 hrs by MTT assay. The assay is classed as functional, cell-based. Particulars: SMMC-7721, 72 h. An outline of the steps:
as §1

The next assay is filed under the species Homo sapiens. As to the kind of experiment: Inhibition of colchicine binding to tubulin (unknown origin) up to 15 uM pretreated for 1 hr followed by colchicine addition by spectrofluorometric method. The essentials:
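Tubulin preincubated 1 h at 37 °C with test agent (0, 1.6, 5, 15 μM), then colchicine added to a final 5 μM. Fluorescence read at excitation 365 nm and emission 435 nm, with buffer blank subtracted. Value is F/F0 × 100%, where F0 is fluorescence of the colchicine–tubulin complex without competitor.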

pIC50: −log10 of the molar value. The source made the active and inactive calls. No cut-off for these calls is given here.

Turning to `CCN(CC)Cc1cnc2c(C#N)c(-c3ccc(OC)c(OC)c3OC)cc(-c3ccc(F)cc3)n12`, the pIC50 in the assay with HT-29 was 5.52; in the assay on NCI-H460, 5.51; in the assay on A549, 5.71; in the assay on MKN-45, 4.63; in the assay with SMMC-7721, 5.16.

For `CNCc1cnc2c(C#N)c(-c3ccc(OC)c(OC)c3OC)cc(-c3ccc(F)cc3)n12`, the pIC50 with HT-29 is 6.08; in the assay on NCI-H460, 5.73; in the assay with A549 it was 6.15; in the assay with MKN-45, 5.52; in the assay on SMMC-7721, 5.35.

Regarding `N#Cc1c(-c2ccc(F)cc2F)cc(-c2c[nH]c3ccccc23)n2cc(CN3CCOCC3)nc12`, the pIC50 in the assay with HT-29 is 5.57; with NCI-H460, 6.72; in the assay with A549, 5.48; with MKN-45, 5.10; in the assay with SMMC-7721, 4.89.

For the molecule `COc1ccc(-c2cc(-c3ccc(F)cc3)n3c(CN4CCCC4)cnc3c2C#N)c(OC)c1OC`, the pIC50 in the assay on HT-29 was 5.71; with NCI-H460, 4.81; in the assay on A549, 5.88; with MKN-45, 5.23; in the assay with SMMC-7721, 5.29.

For `CCNCc1cn2c(-c3c[nH]c4ccccc34)cc(-c3ccc(F)cc3F)c(C#N)c2n1`, the pIC50 in the assay with HT-29 is 7.30; with NCI-H460 it was 6.82; with A549 it was 6.04; in the assay with MKN-45 it was 5.56; with SMMC-7721, 5.21.

For `COc1cc(-c2cc(-c3ccc(F)cc3F)n3c(CN4CCCC4)cnc3c2C#N)cc(OC)c1OC`, the pIC50 in the assay on HT-29 was 6.15; in the assay on NCI-H460 it was 6.89; in the assay with A549, 5.92; in the assay on MKN-45, 4.94; in the assay on SMMC-7721 it was 5.53.

`COc1ccc(-c2cc(-c3ccc(F)cc3)n3c(CN4CCN(C)CC4)cnc3c2C#N)c(OC)c1OC`: the pIC50 with HT-29 is 5.69; with NCI-H460, 5.41; in the assay on A549 it was 4.91; in the assay on MKN-45, 5.26; with SMMC-7721, 4.61.

As to `COc1ccc(-c2cc(-c3ccc(F)cc3)n3c(CN(C)C)cnc3c2C#N)c(OC)c1OC`, the pIC50 with HT-29 is 6.10; with NCI-H460, 5.03; with A549, 6.17; in the assay with MKN-45 it was 5.16; with SMMC-7721, 5.52.

For the molecule `CNCc1cn2c(-c3c[nH]c4ccccc34)cc(-c3ccc(F)cc3F)c(C#N)c2n1`, the pIC50 is 6.80 with HT-29; 6.70 in the assay on NCI-H460; 5.05 in the assay on A549; 4.74 in the assay on MKN-45; 4.79 with SMMC-7721.

Take `CC1CCN(Cc2cn3c(-c4c[nH]c5ccccc45)cc(-c4ccc(F)cc4F)c(C#N)c3n2)CC1`: the pIC50 in the assay on HT-29 is 8.00; in the assay with NCI-H460, 6.70; with A549, 5.44; in the assay with MKN-45 it was 5.58; in the assay on SMMC-7721, 5.45.

Take `CNCc1cnc2c(C#N)c(-c3ccc(OC)c(OC)c3OC)cc(-c3ccc(F)cc3F)n12`: the pIC50 was 7.15 in the assay on HT-29; 7.70 in the assay with NCI-H460; 6.89 in the assay with A549; 5.57 in the assay on MKN-45; 5.93 in the assay with SMMC-7721.

Regarding `CC(C)NCc1cn2c(-c3c[nH]c4ccccc34)cc(-c3ccc(F)cc3F)c(C#N)c2n1`, the pIC50 in the assay on HT-29 is 7.10; in the assay on NCI-H460, 6.74; in the assay with A549, 5.72; in the assay with MKN-45, 5.48; with SMMC-7721 it was 5.18.

Regarding `CCNCc1cnc2c(C#N)c(-c3ccc(OC)c(OC)c3OC)cc(-c3ccc(F)cc3F)n12`, the pIC50 was 7.05 in the assay with HT-29; 7.52 in the assay on NCI-H460; 6.77 in the assay on A549; 5.45 in the assay with MKN-45; 5.88 in the assay with SMMC-7721.

Turning to `N#Cc1c(-c2ccc(F)cc2Cl)cc(-c2c[nH]c3ccccc23)n2cc(CNC3CCCCC3)nc12`, the pIC50 with HT-29 was 7.70; with NCI-H460, 7.10; in the assay with A549 it was 5.60; in the assay with MKN-45 it was 5.43; in the assay on SMMC-7721 it was 5.31.

In the case of `CNCc1cn2c(-c3c[nH]c4ccccc34)cc(-c3ccc(F)cc3Cl)c(C#N)c2n1`, the pIC50 in the assay on HT-29 was 6.92; in the assay with NCI-H460 it was 6.60; with A549, 5.98; in the assay on MKN-45, 5.61; in the assay with SMMC-7721, 5.25.

As for `COc1cc(-c2cc(-c3ccc(F)cc3F)n3c(CN(C)C)cnc3c2C#N)cc(OC)c1OC`, the pIC50 was 6.44 in the assay with HT-29; 6.17 in the assay on NCI-H460; 4.51 in the assay on A549; 4.85 with MKN-45; 4.20 with SMMC-7721.

With `COc1ccc(-c2cc(-c3ccc(F)cc3F)n3c(CN(C)C)cnc3c2C#N)c(OC)c1OC`, the negative logarithm of the IC50 (pIC50) is 6.64 in the assay with HT-29; 6.70 in the assay with NCI-H460; 5.70 in the assay on A549; 5.04 in the assay on MKN-45; 5.19 in the assay with SMMC-7721.

With `CCN(CC)Cc1cn2c(-c3c[nH]c4ccccc34)cc(-c3ccc(F)cc3F)c(C#N)c2n1`, the pIC50 was 7.70 in the assay with HT-29; 6.96 in the assay with NCI-H460; 7.10 with A549; 5.49 in the assay on MKN-45; 5.72 in the assay on SMMC-7721.

Take `CN1CCN(Cc2cn3c(-c4c[nH]c5ccccc45)cc(-c4ccc(F)cc4Cl)c(C#N)c3n2)CC1`: the pIC50 in the assay on HT-29 is 6.85; in the assay with NCI-H460, 6.66; with A549 it was 5.81; in the assay on MKN-45 it was 5.44; in the assay on SMMC-7721 it was 5.15.

Take `CCNCc1cnc2c(C#N)c(-c3ccc(OC)c(OC)c3OC)cc(-c3ccc(F)cc3)n12`: the pIC50 was 6.04 with HT-29; 5.34 in the assay on NCI-H460; 5.49 with A549; 5.10 with MKN-45; 5.22 in the assay on SMMC-7721.

On to `CN(C)Cc1cn2c(-c3c[nH]c4ccccc34)cc(-c3ccc(F)cc3F)c(C#N)c2n1`, for which the pIC50 is 7.22 with HT-29; 6.72 in the assay with NCI-H460; 5.95 in the assay with A549; 5.87 in the assay with MKN-45; 5.28 in the assay with SMMC-7721.

Regarding `CN1CCN(Cc2cn3c(-c4c[nH]c5ccccc45)cc(-c4ccc(F)cc4F)c(C#N)c3n2)CC1`, the pIC50 in the assay on HT-29 is 6.96; in the assay on NCI-H460 it was 6.77; in the assay with A549, 6.04; with MKN-45 it was 5.57; in the assay with SMMC-7721 it was 5.42.

As to `CCN(CC)Cc1cnc2c(C#N)c(-c3ccc(OC)c(OC)c3OC)cc(-c3ccc(F)cc3F)n12`, the pIC50 was 6.68 in the assay with HT-29; 7.22 with NCI-H460; 5.98 in the assay on A549; 5.17 in the assay with MKN-45; 5.88 in the assay with SMMC-7721.

In the case of `N#Cc1c(-c2ccc(F)cc2F)cc(-c2c[nH]c3ccccc23)n2cc(CNC3CC3)nc12`, the pIC50 with HT-29 was 7.40; in the assay on NCI-H460, 6.55; with A549, 5.02; in the assay on MKN-45, 5.43; in the assay on SMMC-7721, 5.17.

`COc1ccc(-c2cc(-c3ccc(F)cc3F)n3c(CN4CCCC4)cnc3c2C#N)c(OC)c1OC`: the pIC50 with HT-29 was 5.87; with NCI-H460 it was 7.22; with A549, 6.10; in the assay on MKN-45 it was 5.14; in the assay on SMMC-7721 it was 5.62.

With `CC(=O)O[C@H]1C(=O)[C@@]2(C)[C@H]([C@H](OC(=O)c3ccccc3)[C@]3(O)C[C@H](OC(=O)[C@H](O)[C@@H](NC(=O)c4ccccc4)c4ccccc4)C(C)=C1C3(C)C)[C@]1(OC(C)=O)CO[C@@H]1C[C@@H]2O`, in the assay listed under Homo sapiens, the inhibition entry was “inactive”.

Turning to `COc1ccc(-c2cc(-c3ccc(F)cc3)n3c(CN4CCOCC4)cnc3c2C#N)c(OC)c1OC`, the pIC50 is 5.99 in the assay on HT-29; 5.01 in the assay with NCI-H460; 5.45 with A549; 4.98 in the assay with MKN-45; 5.39 in the assay on SMMC-7721.

With `N#Cc1c(-c2ccc(F)cc2F)cc(-c2c[nH]c3ccccc23)n2cc(CN3CCCC3)nc12`, the pIC50 was 7.40 in the assay with HT-29; 7.30 in the assay on NCI-H460; 5.99 in the assay with A549; 6.32 in the assay on MKN-45; 5.30 with SMMC-7721.

On to `COc1ccc(-c2cc(-c3ccc(F)cc3F)n3c(CN4CCOCC4)cnc3c2C#N)c(OC)c1OC`, for which the pIC50 in the assay on HT-29 is 6.33; in the assay on NCI-H460 it was 7.10; in the assay on A549, 5.94; in the assay on MKN-45, 5.62; in the assay with SMMC-7721, 5.49.

`CCN(CC)Cc1cnc2c(C#N)c(-c3cc(OC)c(OC)c(OC)c3)cc(-c3ccc(F)cc3F)n12`: the pIC50 in the assay with HT-29 is 5.45; in the assay with NCI-H460, 6.12; in the assay on A549, < 4.00; in the assay with MKN-45, 4.39; in the assay with SMMC-7721 it was < 4.00.

In the case of `COc1ccc(-c2cc(-c3ccc(F)cc3F)n3c(CN4CCC(C)CC4)cnc3c2C#N)c(OC)c1OC`, the pIC50 with HT-29 is 6.85; in the assay on NCI-H460, 7.22; in the assay with A549 it was 5.84; with MKN-45 it was 5.77; in the assay with SMMC-7721, 5.46.

Source of the values: ChEMBL document CHEMBL4052675, “Synthesis, biological evaluation and molecular modeling of imidazo[1,2-a]pyridine derivatives as potent antitubulin agents” (Bioorg Med Chem, 2017).
